Experiments:
Colletotrichum lagenaria = experiment: Fungicide activity against Colletotrichum lagenaria assessed as growth inhibition at 50 ug/mL at 24 to 26 degC measured after 2 days; assay type: functional; details: 48 h, read-out: GI
Alternaria solani = experiment: Fungicide activity against Alternaria solani assessed as growth inhibition at 50 ug/mL at 24 to 26 degC measured after 2 days; assay type: functional; details: 48 h, read-out: GI
Tobacco mosaic virus [1] = experiment: Antiviral activity against Tobacco mosaic virus (TMV) infected leaves assessed as viral inhibition at 50 ug/mL at 25 degC for 72 hr; assay type: functional
Outline: (§1)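 Systemic acquired resistance induction was assayed in a tobacco–TMV system. The antivirus inhibition ratio was calculated from the average number of viral lesions on inoculated leaves, relative to the corresponding control.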

Rhizoctonia solani = experiment: Fungicide activity against Rhizoctonia solani Kuhn assessed as growth inhibition at 50 ug/mL at 24 to 26 degC measured after 2 days; assay type: functional; details: 48 h, read-out: GI
[2] = test system: Botryosphaeria berengeriana; experiment: Fungicide activity against Botryosphaeria berengeriana assessed as growth inhibition at 50 ug/mL at 24 to 26 degC measured after 2 days; assay type: functional; details: 48 h, read-out: GI
Thanatephorus cucumeris = experiment: Fungicide activity against Thanatephorus cucumeris assessed as growth inhibition at 50 ug/mL at 24 to 26 degC measured after 2 days; assay type: functional; details: 48 h, read-out: GI
Phytophthora infestans = experiment: Fungicide activity against Phytophthora infestans assessed as growth inhibition at 50 ug/mL at 24 to 26 degC measured after 2 days; assay type: functional; details: 48 h, read-out: GI
Fusarium oxysporum = experiment: Fungicide activity against Fusarium oxysporum assessed as growth inhibition at 50 ug/mL at 24 to 26 degC measured after 2 days; assay type: functional; details: 48 h, read-out: GI
Nicotiana tabacum = experiment: Phytotoxicity against Nicotiana tabacum (tobacco) plant at 50 to 500 ug/mL; assay type: organism-based; details: in vivo
Puccinia triticina = experiment: Fungicide activity against Puccinia triticina assessed as growth inhibition at 50 ug/mL at 24 to 26 degC measured after 2 days; assay type: functional; details: 48 h, read-out: GI
Cercospora beticola = experiment: Fungicide activity against Cercospora beticola assessed as growth inhibition at 50 ug/mL at 24 to 26 degC measured after 2 days; assay type: functional; details: 48 h, read-out: GI
Mycosphaerella arachidis = experiment: Fungicide activity against Mycosphaerella arachidis assessed as growth inhibition at 50 ug/mL at 24 to 26 degC measured after 2 days; assay type: functional; details: 48 h, read-out: GI
Botrytis cinerea = experiment: Fungicide activity against Botryotinia fuckeliana assessed as growth inhibition at 50 ug/mL at 24 to 26 degC measured after 2 days; assay type: functional; details: 48 h, read-out: GI
Fusarium graminearum = experiment: Fungicide activity against Fusarium graminearum assessed as growth inhibition at 50 ug/mL at 24 to 26 degC measured after 2 days; assay type: functional; details: 48 h, read-out: GI
Tobacco mosaic virus [3] = experiment: Antiviral activity against Tobacco mosaic virus (TMV) infected leaves assessed as viral inhibition at 500 ug/mL at 25 degC for 72 hr; assay type: functional; outline: as §1
Tobacco mosaic virus [4] = experiment: Antiviral activity against Tobacco mosaic virus (TMV) infected leaves assessed as viral inhibition at 100 ug/mL at 25 degC for 72 hr; assay type: functional; outline: as §1

SMILES | inhibition of growth at 50 µg/mL (Colletotrichum lagenaria) [%] | inhibition of growth at 50 µg/mL (Alternaria solani) [%] | inhibition at 50 µg/mL (Tobacco mosaic virus [1]) [%] | inhibition of growth at 50 µg/mL (Rhizoctonia solani) [%] | inhibition of growth at 50 µg/mL [2] [%] | inhibition of growth at 50 µg/mL (Thanatephorus cucumeris) [%] | inhibition of growth at 50 µg/mL (Phytophthora infestans) [%] | inhibition of growth at 50 µg/mL (Fusarium oxysporum) [%] | Activity (Nicotiana tabacum) | inhibition of growth at 50 µg/mL (Puccinia triticina) [%] | inhibition of growth at 50 µg/mL (Cercospora beticola) [%] | inhibition of growth at 50 µg/mL (Mycosphaerella arachidis) [%] | inhibition of growth at 50 µg/mL (Botrytis cinerea) [%] | inhibition of growth at 50 µg/mL (Fusarium graminearum) [%] | inhibition at 500 µg/mL (Tobacco mosaic virus [3]) [%] | inhibition at 100 µg/mL (Tobacco mosaic virus [4]) [%]
Cc1nnsc1C1=NNC2SC(c3ccccc3OC(F)(F)F)=NN12 (configuration not stated) | 45.5 | 4.8 | 25 | 5.6 | 15.4 | 35.7 | 0 | 86 | Toxic | 0 | 0 | 7.7 |  |  |  | 
CCCC1=NN2C(c3snnc3C)=NNC2S1 (configuration not stated) | 50 | 34.4 | 0 |  | 40.5 | 77.8 | 75.8 | 93 | Toxic |  | 33.3 | 62.1 | 84.9 | 75 |  | 
COc1ccccc1C1=NN2C(c3snnc3C)=NNC2S1 (configuration not stated) | 27.3 | 30 | 40 |  | 24.4 | 32.8 | 11.1 | 17.2 | Toxic |  | 30 | 25 | 50 | 18.2 |  | 
Cc1nnsc1C1=NNC2SC(c3c(-c4ccccc4)noc3C)=NN12 (configuration not stated) | 13.6 | 33.3 | 14.6 |  | 8.9 | 25.4 | 7.4 | 13.8 | Toxic |  | 10 | 30 | 46.2 | 27.3 |  | 
Cc1nnsc1C1=NNC2SC(c3ccncc3)=NN12 (configuration not stated) | 27.3 | 9.5 | 27 | 5.7 | 7.7 | 44.6 | 0 | 44.4 | Toxic | 10 | 0 | 23.1 |  |  |  | 
Cc1nnsc1C1=NNC2SC(/C=C/c3ccccc3)=NN12 (configuration not stated) | 26.9 | 31.3 |  |  | 40.5 | 33.3 | 18.2 | 9.1 | Toxic |  | 13.3 | 27.6 | 81.8 | 17.5 | 27.8 | 16.7
Cc1nnsc1C1=NNC2SC(c3cccc(F)c3)=NN12 (configuration not stated) | 0 | 37.1 |  |  | 54.1 | 32.8 | 0 | 10 | Toxic |  | 27.3 | 23.5 | 75 | 40.5 | 30.7 | 24.2
Cc1nnsc1C1=NNC2SC(CCl)=NN12 (configuration not stated) | 4.3 | 23.8 | 29.2 |  | 33.3 | 38.4 | 11.4 | 25 | Toxic |  | 21.4 | 34.8 | 65.2 | 33.3 |  | 
COc1cccc(C2=NN3C(c4snnc4C)=NNC3S2)c1 (configuration not stated) | 0 | 23.3 | 0 |  | 45.2 | 60.8 | 17.3 | 19.4 | Toxic | 31.6 | 14.3 | 18.2 |  |  |  | 
Cc1nnsc1C1=NNC2SC(C(C)(C)C)=NN12 (configuration not stated) | 5.88 | 16.7 | 7.89 |  | 17.7 | 56.7 | 14.7 | 13.9 | Toxic | 26.3 | 23.8 | 36.4 |  |  |  | 
Cc1nnsc1C1=NNC2SC(c3ccco3)=NN12 (configuration not stated) | 0 | 43.3 |  |  | 29 | 45.1 | 14.7 | 22.2 | Toxic | 21 | 42.9 | 36.4 |  |  | 23.5 | 20
Cc1nnsc1C1=NNC2SC(c3c(Cl)cccc3Cl)=NN12 (configuration not stated) | 20.7 | 23.7 | 12.5 |  | 37.2 | 42.3 | 20 | 13.9 | Toxic |  | 28.6 | 23.1 | 64.4 | 14.3 |  | 
Cc1nnsc1C1=NNC2SC(c3cccc(OC(F)(F)F)c3)=NN12 (configuration not stated) | 13.8 | 23.7 |  |  | 25.6 | 35.2 | 17.8 | 18.6 | Toxic |  | 35.7 | 23.1 | 68.9 | 4.8 | 37.5 | 30
COc1ccc(C2=NN3C(c4snnc4C)=NNC3S2)cc1 (configuration not stated) | 18.2 | 0 | 17.9 | 11.1 | 7.7 | 46.4 | 4.8 | 44.4 | Toxic | 10 | 0 | 7.7 |  |  |  | 
Cc1nnsc1C1=NNC2SC(c3ccc([N+](=O)[O-])cc3)=NN12 (configuration not stated) | 13.8 | 26.7 |  |  | 34.9 | 32.4 | 22.2 | 20.9 | Toxic |  | 14.3 | 30.8 | 60 | 11.9 | 52.9 | 16.7
Cc1nnsc1C1=NNC2SC(COc3ccc(Cl)cc3Cl)=NN12 (configuration not stated) | 19.2 | 31.3 | 0 |  | 23.8 | 33.3 | 12.1 | 3 | Toxic |  | 20 | 31 |  | 12.5 |  | 
Cc1nnsc1C1=NNC2SC(c3ccccc3F)=NN12 (configuration not stated) | 11.8 | 40 |  |  | 24.2 | 58.8 | 20 | 19.4 | Toxic | 21.1 | 23.8 | 18.2 |  |  | 53.6 | 9.5
Cc1nnsc1C1=NNC2SC(c3ccc(F)cc3)=NN12 (configuration not stated) | 10.3 | 26.3 | 0 |  | 18.6 | 11.3 | 15.6 | 9.3 | Toxic |  | 7.1 | 33.1 | 53.3 | 14.3 |  | 

Source: ChEMBL document CHEMBL3044632, “Synthesis, crystal structure, and biological activity of 4-methyl-1,2,3-thiadiazole-containing 1,2,4-triazolo[3,4-b][1,3,4]thiadiazoles” (J Agric Food Chem, 2010)
